The source of these data is ChEMBL document CHEMBL3616408, “Elaboration of a fragment library hit produces potent and selective aspartate semialdehyde dehydrogenase inhibitors” (Bioorg Med Chem, 2015).

Assay [1] is described as follows: Inhibition of Streptococcus pneumoniae ASADH using aspartate semialdehyde and NADP+. The method, boiled down: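 Recombinant enzyme, stored at -20 °C in 50 mM HEPES pH 7, 1 mM EDTA, 1 mM DTT. Reverse reaction run at room temperature in 120 mM CHES pH 8.6, 200 mM KCl, with 0.15 mM ASA, 1.5 mM NADP and 20 mM phosphate; 30 μg ml−1 enzyme starts it. NADPH formation read at 340 nm. Inhibitor serially diluted; Ki from Dixon plot of initial velocities, assuming competition with ASA.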

Assay [2] in a line: (§1) Inhibition of Vibrio cholerae ASADH using aspartate semialdehyde and NADP+.
For assay [3], the system named is Vibrio cholerae. Nature of the assay: Inhibition of Vibrio cholerae ASADH up to 2 mM using aspartate semialdehyde and NADP+. The procedure, abridged: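 Recombinant V. cholerae enzyme assayed in reverse direction at r.t. in 120 mM CHES pH 8.6 with 200 mM KCl, 0.3 mM ASA, 1.5 mM NADP and 20 mM phosphate. Reaction started with 30 μg ml−1 enzyme, and NADPH formation followed at 340 nm. Inhibitor tested at concentrations up to 2 mM.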

Assay [4] can be described thus: Selectivity index, ratio of Ki for Vibrio cholerae ASADH to KI for Streptococcus pneumoniae ASADH. The procedure, abridged: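 Recombinant S. pneumoniae and V. cholerae ASADH, stored at -20 °C in 50 mM HEPES pH 7, 1 mM EDTA, 1 mM DTT. Reverse reaction run at r.t. in 120 mM CHES pH 8.6, 200 mM KCl, with 1.5 mM NADP, 20 mM phosphate, and ASA at 0.15 mM (sp) or 0.3 mM (vc). Enzyme was 30 μg ml−1. NADPH formation was read at 340 nm. Serially diluted inhibitor gave initial velocities, and Ki came from Dixon plots assuming competition with ASA. The index is vc Ki divided by sp Ki.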

Assay [5] relates to Vibrio cholerae. Nature of the assay: Inhibition of Vibrio cholerae ASADH up to 4 mM using aspartate semialdehyde and NADP+. The method, boiled down:
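Recombinant V. cholerae enzyme assayed in reverse direction at r.t. in 120 mM CHES pH 8.6 with 200 mM KCl, 0.3 mM ASA, 1.5 mM NADP and 20 mM phosphate. Reaction started with 30 μg ml−1 enzyme, and NADPH formation followed at 340 nm. Inhibitor tested at concentrations up to 4 mM.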

Assay [6] relates to Vibrio cholerae. Described as §1.

Active and inactive are the calls of the source. The calls are words filed in the database; no cut-off is given here.

Turning to `O=C([O-])CCNCc1ccc(C(=O)[O-])c(C(=O)[O-])c1.[Na+].[Na+].[Na+]`, the results for the Ki in assay [1] and in assay [2] were 2400 µM and “Not Active”, respectively. The inhibition result in assay [3] is “inactive”.

`O=C(O)CN(Cc1ccc(C(F)(F)F)cc1)Cc1ccc(C(=O)O)c(C(=O)O)c1`: the Ki is 24 µM in assay [1] and 628 µM in assay [2] (read-out: Ki). Further, the Ratio Ki in assay [4] is 10.

`Cc1ccccc1CN(CC(=O)O)Cc1ccc(C(=O)O)c(C(=O)O)c1`: the figures for the Ki in assay [1] and in assay [2] (read-out: Ki) were 524 µM and 721 µM, respectively. Also, the Ratio Ki in assay [4] was 10.

Consider `O=C([O-])CCN(Cc1ccc(Br)cc1)Cc1ccc(C(=O)[O-])c(C(=O)[O-])c1.[Na+].[Na+].[Na+]`, for which the inhibition constant Ki in assay [1] is 3600 µM; in assay [2] it was “Not Active”. For the same molecule, the inhibition result in assay [5] was “inactive”.

As for `O=C(O)c1ccc(CN[C@@H](CO)C(=O)O)cc1C(=O)O`, the Ki is 324 µM in assay [1] and 654 µM in assay [2] (read-out: Ki).

For the molecule `O=C(O)CN(Cc1ccc(C(=O)O)c(C(=O)O)c1)Cc1ccccc1Br`, the Ki is 529 µM in assay [1] and 737 µM in assay [2] (read-out: Ki). In assay [4], the Ratio Ki is 10.

On to `NC(=O)c1ccc(CN(CC(=O)O)Cc2ccc(C(=O)O)c(C(=O)O)c2)cc1`, for which the Ki in assay [1] amounted to 229 µM; in assay [2] (read-out: Ki) it was 649 µM. Further, the Ratio Ki in assay [4] turned out to be 10.

Turning to `CN(CC(=O)O)Cc1cccc(C(=O)O)c1C(=O)O`, in assay [1], affinity was put at a Ki of 1800 µM. In assay [6], the inhibition entry is “inactive”.

With `CN(CC(=O)O)Cc1ccc(C(=O)O)c(C(=O)O)c1`, the Ki in assay [1] stood at 296 µM; in assay [2] (read-out: Ki), 675 µM.

Regarding `O=C(O)CN(Cc1ccc(C(=O)O)c(C(=O)O)c1)Cc1ccccc1C(F)(F)F`, the results for the Ki in assay [1] and in assay [2] (read-out: Ki) were 509 µM and 727 µM, respectively. The Ratio Ki in assay [4] amounted to 10.

As for `O=C([O-])CCN(Cc1ccc(C(F)(F)F)cc1)Cc1ccc(C(=O)[O-])c(C(=O)[O-])c1.[Na+].[Na+].[Na+]`, the values for the Ki in assay [1] and in assay [2] were 3800 µM and “Not Active”, respectively. Further, the inhibition entry in assay [5] was “inactive”.

Turning to `C=CCN(CC(=O)O)Cc1ccc(C(=O)O)c(C(=O)O)c1`, the results for the Ki in assay [1] and in assay [2] (read-out: Ki) were 303 µM and 663 µM, respectively.

As for `O=C(O)CN(Cc1ccc(/C=C/Cc2ccccc2)cc1)Cc1ccc(C(=O)O)c(C(=O)O)c1`, the Ki was 476 µM in assay [1] and 1100 µM in assay [2] (read-out: Ki). Also, in assay [4], the Ratio Ki amounted to 10.

In the case of `O=C(O)CN(Cc1ccc(Br)cc1)Cc1ccc(C(=O)O)c(C(=O)O)c1`, the inhibition constant (Ki) in assay [1] was 57 µM; in assay [2] (read-out: Ki), 629 µM. For the same molecule, in assay [4], the Ratio Ki was 10.

In the case of `O=C(O)CN(Cc1cccc(C(F)(F)F)c1)Cc1ccc(C(=O)O)c(C(=O)O)c1`, the values for the Ki in assay [1] and in assay [2] (read-out: Ki) were 441 µM and 678 µM, respectively. Besides, the Ratio Ki in assay [4] came to 10.

Take `O=C(O)CN(Cc1ccc(C(=O)O)c(C(=O)O)c1)Cc1ccccc1OC(F)(F)F`: the Ki in assay [1] is 540 µM; in assay [2] (read-out: Ki), 708 µM. Besides, in assay [4], the Ratio Ki was 10.

Consider `O=C(O)CN(Cc1ccc(OC(F)F)cc1)Cc1ccc(C(=O)O)c(C(=O)O)c1`, for which the figures for the Ki in assay [1] and in assay [2] (read-out: Ki) were 54 µM and 698 µM, respectively. In assay [4], the Ratio Ki stood at 10.

As for `O=CCN(CC(=O)O)Cc1ccc(C(=O)O)c(C(=O)O)c1`, the Ki in assay [1] was 276 µM; in assay [2] (read-out: Ki), 655 µM.

For `N#CCCN(CC(=O)O)Cc1ccc(C(=O)O)c(C(=O)O)c1`, the Ki in assay [1] is 220 µM; in assay [2] (read-out: Ki), 498 µM.

For `O=C(O)CN(Cc1ccc(C(=O)O)cc1)Cc1ccc(C(=O)O)c(C(=O)O)c1`, the Ki in assay [1] was found to be 72 µM; in assay [2] (read-out: Ki), 635 µM. The Ratio Ki in assay [4] worked out at 10.

As for `C[C@H](NCc1ccc(C(=O)O)c(C(=O)O)c1)C(=O)O`, the Ki came out at 296 µM in assay [1] and 609 µM in assay [2] (read-out: Ki).

In the case of `Cc1cccc(CN(CC(=O)O)Cc2ccc(C(=O)O)c(C(=O)O)c2)c1`, the Ki in assay [1] stood at 430 µM; in assay [2] (read-out: Ki) it was 690 µM. In addition, the Ratio Ki in assay [4] amounted to 10.

Take `O=C(O)CNCc1ccc(C(=O)O)c(C(=O)O)c1`: the Ki in assay [1] was 246 µM; in assay [2] (read-out: Ki) it was 528 µM. Further, the Ratio Ki in assay [4] came to 2.

For `O=C(O)CN(Cc1cccc(Br)c1)Cc1ccc(C(=O)O)c(C(=O)O)c1`, the Ki came to 442 µM in assay [1] and 665 µM in assay [2] (read-out: Ki). The Ratio Ki in assay [4] came to 10.

Take `O=C(O)CN(Cc1ccccc1)Cc1ccc(C(=O)O)c(C(=O)O)c1`: the Ki in assay [1] worked out at 297 µM; in assay [2] (read-out: Ki), 696 µM.

In the case of `Cc1ccc(CN(CC(=O)O)Cc2ccc(C(=O)O)c(C(=O)O)c2)cc1`, the Ki in assay [1] stood at 63 µM; in assay [2] (read-out: Ki) it was 608 µM. Further, in assay [4], the Ratio Ki was determined as 10.

Regarding `O=C(O)CN(Cc1cccc(OC(F)(F)F)c1)Cc1ccc(C(=O)O)c(C(=O)O)c1`, the Ki is 427 µM in assay [1] and 684 µM in assay [2] (read-out: Ki). The Ratio Ki in assay [4] amounted to 10.

Consider `CC(C)(C)c1ccc(CN(CC(=O)O)Cc2ccc(C(=O)O)c(C(=O)O)c2)cc1`, for which the inhibition constant (Ki) was 16 µM in assay [1] and 648 µM in assay [2] (read-out: Ki). The Ratio Ki in assay [4] stood at 10.

Turning to `O=C(O)CN(CCN1CCOCC1)Cc1ccc(C(=O)O)c(C(=O)O)c1`, the Ki in assay [1] turned out to be 176 µM; in assay [2] (read-out: Ki), 692 µM.

As to `O=C(O)CN(Cc1ccc(OC(F)(F)F)cc1)Cc1ccc(C(=O)O)c(C(=O)O)c1`, the Ki in assay [1] was found to be 36 µM; in assay [2] (read-out: Ki), 663 µM. Also, the Ratio Ki in assay [4] was found to be 10.

What is called Ki is the equilibrium dissociation constant of an inhibitor or competing ligand from its target.
